KCNK3 inh: human KCNK3 channel inhibition, primary screen | O14649 | CHO-KCNK3 thallium flux, FluxOR fluorescence; hits give low values | B-score at 10 µM | 340,000 compounds, 0.84% hits;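 active means B-score under library mean minus 4 SD, starting fluorescence ratio at most library mean plus 5 SD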;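 further: more negative B-score means stronger inhibition of thallium flux through KCNK3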
KCNK9 block: human KCNK9 channel inhibition | HEK293 KCNK9, FluxOR thallium flux fluorescence; hits give low values | AID 488922 | 310,000 compounds, 1.2% hits | B-score at 10 µM;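 active means ratio B-score over 3 SD below the library mean, with starting fluorescence within 5 SD of its mean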;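 further: negative B-score means less thallium flux so channel inhibition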
KCNQ1 act: potentiates or activates the human KCNQ1 potassium channel. CHO-K1 KCNQ1, thallium flux FluxOR fluorescence; hits give high values. B-score at 10 µM. 310,000 compounds, 0.35% hits. AID 2648;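 active means fluorescence ratio B-score, a plate-corrected score, at least three library SD, with initial intensity B-score within 5 SD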
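assay system = CHO-K1 cells stably expressing KCNQ1 | medium = assay buffer, equal DMSO in all wells | timing = 37 °C overnight plating, 90-min dark dye load, 20-min compound pretreatment | measured by = kinetic FluxOR thallium fluorescence, 10-s 1-Hz baseline, 110-s post-stimulus read | measure = fluorescence change relative to baseline, converted to B score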
KCC2 mod: modulates chloride dependent transport by human KCC2 | KCC2 cells, thallium flux FluoZin-2 fluorescence | Q9H2X9 | B-score of Tl+ flux slope (higher = more flux/activation; lower = inhibition) at 10 µM | 190,000 compounds, 2.2% hits;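 active means thallium flux slope and its plate-corrected score both differing from the plate sample mean at a set confidence after two filtering rounds, in either direction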;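 further: slope of fluorescence scaled to starting intensity during 10 to 20 s after thallium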
hERG rescue: hERG (human) protection from proarrhythmic block | 310,000 compounds, 0.51% hits | CHO-hERG, FluxOR thallium flux, dofetilide IC70 present | activation (rescue from dofetilide block), less the hit threshold, % at 10 µM | Q12809;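 active means activation above the mean of controls blocked by dofetilide plus 5 SD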;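 further: thallium influx through hERG after potassium depolarization seen as dye fluorescence rise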
Target sequence (Q12809 whole entry, looked up): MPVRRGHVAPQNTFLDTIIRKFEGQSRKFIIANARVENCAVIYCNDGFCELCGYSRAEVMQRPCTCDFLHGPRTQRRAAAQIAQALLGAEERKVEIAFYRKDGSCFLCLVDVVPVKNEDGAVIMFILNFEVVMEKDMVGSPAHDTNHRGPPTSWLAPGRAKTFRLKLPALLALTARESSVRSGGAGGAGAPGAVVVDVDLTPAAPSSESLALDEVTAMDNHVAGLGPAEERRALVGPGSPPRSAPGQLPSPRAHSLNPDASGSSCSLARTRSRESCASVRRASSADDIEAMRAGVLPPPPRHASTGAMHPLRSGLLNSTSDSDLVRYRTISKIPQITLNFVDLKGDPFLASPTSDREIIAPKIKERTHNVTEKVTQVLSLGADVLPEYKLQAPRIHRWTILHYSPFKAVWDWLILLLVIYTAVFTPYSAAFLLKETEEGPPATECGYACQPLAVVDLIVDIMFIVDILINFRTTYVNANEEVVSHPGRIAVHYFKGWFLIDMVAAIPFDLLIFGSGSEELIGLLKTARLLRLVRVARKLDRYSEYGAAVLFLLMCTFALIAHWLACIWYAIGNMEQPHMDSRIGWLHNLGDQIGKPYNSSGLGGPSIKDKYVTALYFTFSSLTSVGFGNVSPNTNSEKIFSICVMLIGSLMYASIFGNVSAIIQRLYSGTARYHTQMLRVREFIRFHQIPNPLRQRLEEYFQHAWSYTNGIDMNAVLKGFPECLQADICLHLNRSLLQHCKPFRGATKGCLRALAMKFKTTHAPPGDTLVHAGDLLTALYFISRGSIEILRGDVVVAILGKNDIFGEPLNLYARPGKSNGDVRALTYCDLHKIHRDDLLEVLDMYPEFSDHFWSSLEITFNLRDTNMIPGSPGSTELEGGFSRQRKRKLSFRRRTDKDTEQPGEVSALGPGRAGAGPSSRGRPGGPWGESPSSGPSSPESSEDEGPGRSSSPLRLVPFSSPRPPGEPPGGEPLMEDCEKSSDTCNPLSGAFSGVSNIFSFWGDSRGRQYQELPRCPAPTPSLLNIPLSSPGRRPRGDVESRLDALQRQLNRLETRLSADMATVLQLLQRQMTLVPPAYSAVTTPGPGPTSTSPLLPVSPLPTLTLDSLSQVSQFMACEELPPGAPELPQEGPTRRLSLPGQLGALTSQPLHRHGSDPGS
KCNQ1 inh: blocks the human KCNQ1 potassium channel. CHO-K1 KCNQ1, FluxOR thallium flux fluorescence; hits give high values. B-score at 10 µM. 310,000 compounds, 1.3% hits;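 active means compounds whose thallium flux B-score, printed positive for inhibition, exceeds three library SD while starting fluorescence stays within three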;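 further: channel opened by potassium depolarization with thallium stimulus after 20 min compound exposure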
KCNQ1 inh valid: reconfirmed blocker of the human KCNQ1 potassium channel. shares compounds with KCNQ1 inh. KCNQ1 cell line, FluxOR thallium flux fluorescence. inhibition, % at 10 µM. 1,600 compounds, 93% hits. AID 588353;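 active means primary screen active, with duplicate mean exceeding buffer control mean plus 3 SD of buffer wells, cut at about 28% in these data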
CHO Tl flux: activity in parental CHO cells lacking KCNQ1. shares compounds with KCNQ1 inh. parental CHO-K1, FluxOR thallium flux fluorescence ratio; hits give low values; zero means no signal rise above baseline. fluorescence ratio (Tl flux) at 10 µM. 1,600 compounds, 21% hits. AID 588366;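 active means mean of duplicate thallium-flux fluorescence ratios in parental host cells more than 5 SD below the buffer control mean, cut at about 0.38 in these data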;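 further: ratio is peak minus minimum fluorescence divided by baseline fluorescence; actives read low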
KCNQ1 ephys val: blocks human KCNQ1 current in automated patch clamp. shares compounds with KCNQ1 inh. KCNQ1-CHO cells. calls only at 10 µM. 490 compounds, 20% hits;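 active means KCNQ1 current drop exceeding 3 SD of negative control wells, seen in both duplicate runs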;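 further: steady state current during a 2 s step from -80 to +40 mV; negative values mean current inhibition and positive values mean potentiation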
KCNQ2 inh: rat KCNQ2 inhibition in KCNQ1 inhibitor specificity screen. shares compounds with KCNQ1 inh. KCNQ2 cells, FluxOR thallium flux fluorescence. inhibition, % at 10 µM. 1,600 compounds, 71% hits. AID 651746;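 active means mean percent inhibition of the KCNQ2 thallium signal more than 5 SD above the buffer-only control wells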;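 further: KCNQ2 expressed in CHO cells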
KCNQ1 KCNE1 spec: KCNQ1 inhibitor that also blocks human KCNQ1/KCNE1 channel | shares compounds with KCNQ1 inh | inhibition, % at 10 µM | AID 652147 | 1,600 compounds, 77% hits | KCNQ1/KCNE1 cells, FluxOR thallium flux fluorescence;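 active means mean percent inhibition of duplicate wells above the buffer-only control mean plus 3 SD of those controls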
Large screens that a line does not name were inactive (follow-up assays come after a bar, where shown). Most compounds without a hit are left out; they make up all but 4.1% or so of the library.

O=[N+]([O-])c1ccc(S(=O)(=O)Nc2nc(-c3ccccc3)cs2)cc1	none (no result: KCC2 mod)
COC(=O)c1cc(OC)c(OC)cc1NC(=O)c1csc(C)c1	none (no result: KCC2 mod)
Oc1ccccc1N=N/C(=N/Nc1ccccc1O)c1ccccc1	none (no result: KCC2 mod)
O=S(=O)(c1ccccc1)c1nc(-c2cccc(Cl)c2)oc1N1CCOCC1	none (no result: KCC2 mod)
O=C(c1cc(-c2cccs2)on1)N1CCN(C(c2ccccc2)c2ccccc2)CC1	KCNQ1 inh 6 (no result: KCC2 mod) | KCNQ1 inh valid 99.0 | CHO Tl flux inactive | KCNQ2 inh 103.3% | KCNQ1 KCNE1 spec 125.5%
Cc1ccccc1OCC(=O)Nc1ccccc1-c1ccccc1	KCNQ1 inh 6 (no result: KCC2 mod) | KCNQ1 inh valid 128 | CHO Tl flux inactive | KCNQ1 ephys val inactive | KCNQ2 inh 114% | KCNQ1 KCNE1 spec 178%
Cc1ccc(NC(=O)C2CCN(S(=O)(=O)c3ccc4c(c3)NC(=O)C(C)S4)CC2)cc1C (stereo not drawn)	KCNQ1 inh 8 (no result: KCC2 mod) | KCNQ1 inh valid 138.5 | CHO Tl flux inactive | KCNQ1 ephys val inactive | KCNQ2 inh 117.0% | KCNQ1 KCNE1 spec 128.5%
Clc1ccc2[nH]c(-c3ccccc3)cc2c1	KCNQ1 inh 9 | KCNQ1 inh valid 131 | CHO Tl flux inactive | KCNQ1 ephys val inactive | KCNQ2 inh 92% | KCNQ1 KCNE1 spec 132%
CCOC(=O)c1cccc(Nc2nc(-c3cccnc3)nc3ccccc23)c1	KCNQ1 inh 7 | KCNQ1 inh valid 124.5 | CHO Tl flux inactive | KCNQ1 ephys val inactive | KCNQ2 inh 122.0% | KCNQ1 KCNE1 spec active
CCN(CC)CCCNC(=O)Cn1nc([N+](=O)[O-])c(Cl)c1C	none
COc1ccccc1C(=O)NC(=O)COC(=O)c1ccc(NC(=O)CC#N)cc1	none (no result: KCC2 mod)
CCCCOCCCNc1ncnc2c1[nH]c1ccccc12	KCNQ1 inh 9 | KCNQ1 inh valid 153.5 | CHO Tl flux 0.357 | KCNQ2 inh 120.7% | KCNQ1 KCNE1 spec 198.5%
COC(=O)c1cccc(Nc2nc(-c3cccnc3)nc3ccccc23)c1	none
Cc1ccc(S(=O)(=O)NC(C)C(c2cccs2)N2CCN(c3ccccc3)CC2)cc1 (stereo not drawn)	KCNQ1 inh 7 | KCNQ1 inh valid 67.5 | CHO Tl flux inactive | KCNQ2 inh 88.7% | KCNQ1 KCNE1 spec 92.0%
Cc1cc(NC(=S)Nc2cccnc2)ccc1Br	KCNQ1 inh 10 | KCNQ1 inh valid 67 | CHO Tl flux inactive | KCNQ2 inh inactive | KCNQ1 KCNE1 spec inactive
Cc1ccc(OCCOC(=O)CN2C(=O)NC3(CCCC3)C2=O)cc1	none (no result: KCC2 mod)
CCNC1=C(Cl)C(=O)c2ccccc2C1=O	none
O=C(Nc1ccc(C(F)(F)F)cc1)c1ccc2nc[nH]c2c1	KCNQ1 inh 6 | KCNQ1 inh valid 78 | CHO Tl flux inactive | KCNQ2 inh 86% | KCNQ1 KCNE1 spec inactive
COC(=O)c1c(C)oc2ccc(N(C(=O)c3ccncc3)S(=O)(=O)c3ccc(C)cc3C)cc12	KCNQ1 inh 9 | KCNQ1 inh valid 135.0 | CHO Tl flux inactive | KCNQ1 ephys val inactive | KCNQ2 inh 126.7% | KCNQ1 KCNE1 spec 131.0%
Cc1ccc(F)cc1NCC(=O)Nc1ccc(Br)cc1	KCNQ1 inh 8 | KCNQ1 inh valid 69.5 | CHO Tl flux inactive | KCNQ2 inh 99.3% | KCNQ1 KCNE1 spec 77.5%
NC1=NC[C@H](c2ccccc2)N1CCCCC1CCCCC1	KCNQ1 inh 9 | KCNQ1 inh valid 116 | CHO Tl flux inactive | KCNQ1 ephys val active | KCNQ2 inh 120% | KCNQ1 KCNE1 spec 88%
Cc1ccc(C(=O)Oc2ccc3ccc(=O)oc3c2)cc1	none (no result: KCC2 mod)
Cc1ccc(NCC(=O)Nc2ccc(Br)cc2)cc1C	none (no result: KCC2 mod)
O=C(COc1cccc(C(F)(F)F)c1)Nc1ccc(S(=O)(=O)N2CCCCC2)cc1	KCNQ1 inh 8 (no result: KCC2 mod) | KCNQ1 inh valid 107 | CHO Tl flux inactive | KCNQ1 ephys val inactive | KCNQ2 inh 99% | KCNQ1 KCNE1 spec 67%
O=C(NCc1ccco1)c1ccc2c(c1)S(=O)(=O)c1ccccc1C2=O	none (no result: KCC2 mod)
COCc1cc(N2CCN(c3ccccc3F)CC2)nc(-c2ccccc2)n1	KCNQ1 inh 6 (no result: KCC2 mod) | KCNQ1 inh valid 51.0 | CHO Tl flux inactive | KCNQ2 inh 59.7% | KCNQ1 KCNE1 spec 139.5%
O=C(Nc1ccccc1Cl)NN1CCCCCC1	none (no result: KCNK9 block, KCNQ1 act, KCC2 mod, hERG rescue, KCNQ1 inh)
Cc1ccc(N2C(SCC(=O)O)=NC(=Nc3cccc(C)c3)C23CCCC3)cc1	none
O=C(Nc1ccc(-c2cccc(F)c2)cc1)C1CCCN(Cc2ccccn2)C1 (stereo not drawn)	KCNQ1 inh 6 (no result: KCC2 mod) | KCNQ1 inh valid 44.0 | CHO Tl flux inactive | KCNQ2 inh 85.7% | KCNQ1 KCNE1 spec 64.0%
COCc1cc(Sc2ccc(Cl)cc2)nc(-c2ccccc2)n1	KCNQ1 inh 6 | KCNQ1 inh valid 77.0 | CHO Tl flux inactive | KCNQ2 inh 90.7% | KCNQ1 KCNE1 spec 79.5%
CN(C)c1cc(-c2ccc(Br)cc2)oc(=O)c1Cl	none
O=C(C1COc2ccccc2O1)N1CCN(Cc2ccc(Br)cc2F)CC1 (stereo not drawn)	KCNQ1 inh 8 (no result: KCC2 mod) | KCNQ1 inh valid 60 | CHO Tl flux inactive | KCNQ2 inh 108% | KCNQ1 KCNE1 spec 80%
O=C(NC1CCC(O)CC1)C1CCN(S(=O)(=O)c2c(Cl)cccc2Cl)CC1 (stereo not drawn)	none (no result: KCNK9 block, KCNQ1 act, KCC2 mod, hERG rescue, KCNQ1 inh)
Cc1ccc(Cn2cc(/C=C/C(=O)O)c(-c3ccccc3)n2)cc1	none
CCOc1ccccc1NC(=O)c1cc(SC)ccc1Cl	none
O=C1c2ccc(Br)cc2C(=O)N1c1ccc(Cc2ccncc2)cc1	KCNQ1 inh 15 (no result: KCC2 mod) | KCNQ1 inh valid 140 | CHO Tl flux inactive | KCNQ1 ephys val inactive | KCNQ2 inh 99% | KCNQ1 KCNE1 spec 128%

Screens deposited in PubChem BioAssay by several laboratories.
